# Cneo AK release: Cryptococcus neoformans cell lysis inducers, primary screen, AK release luminescence, single concentration | lysis activity, % at 15 µM | C. neoformans lysis, adenylate kinase release luminescence, 4 h; normalised: neutral wells 0, clomiphene wells 100 | AID 651654, 2012 | 360,000 tested, 0.2% active;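 active = mean lysis activity across replicates of at least 80%, whatever share of replicates individually reach that level; inactive = mean lysis activity below 80%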
#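 Assay system: C. neoformans cells. Amount: yeast cell density of 5 × 10^6 cells/mL. Technique: AK luminescence. Buffer or medium: YPD. Times: static 4 h at 37 °C with compound, 1 h detection. Dosing: single-point compound dose. Read-out: lysis from increased AK signal.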
# FN deposition inh: inhibitors of fibronectin matrix deposition, primary screen, AH1F cells, Alexa488-fibronectin fluorescence, plate reader | AH1F fibroblasts, overnight | inhibition, % at 12.6 µM | 350,000 tested, 0.086% active | AID 743247, 2014;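 active = mean inhibition across replicates of 30% or more, regardless of how many single replicates reach that level; inconclusive = mean under 30% yet at least half of replicates reach 30%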;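 note: positive control wells lacked labelled fibronectin entirely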
#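 test system = AH1F fibroblasts assembling fluorescent fibronectin matrix | quantity = 10000 AH1F cells per well | buffer or medium = DMEM plus 2% serum, read in PBS | doses = single dose, pinned | incubation = 1 h cell attachment, overnight exposure to compound and label | detection = fluorescence at 485 nm excitation, 525 nm emission | read-out basis = inhibition from reduced deposited-fibronectin fluorescence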
# PGC1a acetyl inh: inhibitors of PGC1a acetylation signal, primary screen, cell-based, U2OS, AlphaScreen, inhibitor mode; AlphaScreen anti-acetyl-lysine; with virally co-expressed GCN5 acetyltransferase; inhibition, % at 15.6 µM; 350,000 tested, 0.17% active; AID 651687, 2012;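 active = every replicate shows inhibition of at least 40%; inconclusive = mean inhibition at least 40% but some replicate below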;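 note: 0% = neutral control wells and 100% = positive control wells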
# CFTR F508del cor: F508del CFTR correction, initial screen, CFBE line, single point | AID 720511, 2013 | activity (quench increase), % at 7.58 µM | 350,000 tested, 0.36% active | CFBE cells, YFP halide quenching; stimulated with forskolin plus potentiator P3; % fluorescence drop versus neutral controls;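 active = mean added fluorescence quench of at least 8% versus neutral control, with both replicates also reaching 8%; inconclusive = only one of the mean or replicate conditions met; inactive = mean below 8% and not both replicates reaching 8%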;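 note: cells transiently co-express mutant CFTR-F508del with the halide-sensitive YFP; corrector assay measuring rescue of mutant channel to the surface after 24 h compound exposure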
# XiGFP reactiv: activators of inactive X chromosome reactivation, primary screen, imaging, XiGFP fibroblasts, GFP high-content imaging, set 2; XiGFP mouse fibroblasts, % GFP-positive cells imaging, 3 d; cells co-treated with 5-aza-dC sensitizer; scaled so ellipticine positive control = 100%; activation, % at 7.58 µM; 360,000 tested, 0.055% active; AID 743238, 2013;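 active = mean normalized replicate activation at least 10% and every replicate at or above 10%; inconclusive = only one of the two criteria met; inactive = mean below 10% and not all replicates reach 10%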;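 note: 0% = median of on-plate neutral control wells and 100% = ellipticine 6 µM median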
#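 material = 68-5-11 XiGFP fibroblast line | medium = DMEM plus 5-aza-dC sensitizer | schedule = 3 days compound exposure | benchmarks = positive control ellipticine, 6 µM final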
# DENV2 CPE: inhibitors of DENV2 cytopathic effect, primary screen, cell-based, plate reader, single concentration. 350,000 tested, 1.7% active. AID 651640, 2012. CPE inhibition, % at 9.99 µM. DENV2-infected cells, cytopathic effect rescue; in the data active = CPE inhibition above about 20%, passing the limit was not always enough; inconclusive = no clear call, values can overlap the other calls; tested in BHK-21 cells;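 note: 0% = median of neutral control wells and 100% = median of positive control wells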
# * = called active by the depositor; ? = inconclusive; . = not tested or not shown. In the library only some 1.9% were active in any assay of this set; here they are far more common.
SMILES,Cneo AK release,FN deposition inh,PGC1a acetyl inh,CFTR F508del cor,XiGFP reactiv,DENV2 CPE
CCN(C[C@@H]1[C@@H](c2ccc(-c3ccccc3)cc2)[C@H](CO)N1C(C)=O)C(C)=O,1,.,1,0,0,22*
C[C@@H]1CCCCO[C@H](CN(C)S(=O)(=O)c2cn(C)cn2)[C@H](C)CN([C@H](C)CO)C(=O)c2cc(NS(=O)(=O)c3ccc(Cl)cc3)ccc2O1,0,-6,9,1,0,-2
O=C(C[C@@H]1CC[C@@H](NC(=O)NC2CCCCC2)[C@@H](CO)O1)NCc1ccc(F)cc1,57,17,11,1,0,39*
C[C@@H]1CN([C@H](C)CO)C(=O)c2cccc(NS(=O)(=O)c3ccccc3)c2O[C@@H]1CN(C)C(=O)Nc1cccc2ccccc12,44,.,-8,-1,0,1
C[C@@H]1CN([C@@H](C)CO)C(=O)Cc2cc(NC(=O)Cc3cn(C)c4ccccc34)ccc2O[C@H]1CN(C)S(=O)(=O)c1cn(C)cn1,-2,2,-3,2,-1,-5
Cc1ccc(-c2nn(-c3ccccc3Cl)cc2C(=O)NCC2CCCO2)cc1 (configuration not stated),.,-7,.,-1,0,30*
CC1(c2nnnn2Cc2ccccc2)CCC(=O)N1CCCn1ccnc1 (configuration not stated),.,7,.,1,0,26*
COCCCNCCCCOc1cccc(Br)c1,2,8,.,1,0,3
COc1ccccc1NC(=O)N[C@@H]1CC[C@@H](CCNS(=O)(=O)c2ccc(Cl)cc2)O[C@H]1CO,-1,6,-6,0,0,20*
CCC(=O)N(C)C[C@@H]1Oc2ncc(C#Cc3ccncc3)cc2C(=O)N([C@@H](C)CO)C[C@@H]1C,-1,-3,-5,1,-1,-2
C/C=C/c1ccc([C@@H]2[C@@H](CO)N3C(=O)CN(C(=O)c4cnccn4)C[C@@H]23)cc1,.,.,4,1,0,59*
O=C(c1cccc(F)c1)N1CC2(C1)[C@H](c1ccccc1)[C@H](CO)N2C(=O)C1CC1,.,-7,6,4,0,34*
Cc1ccccc1S(=O)(=O)N1CC(=O)N2[C@H](CO)[C@H](c3ccc(C#Cc4ccccc4)cc3)[C@H]2C1,.,.,-12,6,0,24*
COc1ccc([C@H]2C[C@H](O)[C@@H](n3cc(-c4ccc(F)cc4)nn3)CN2Cc2cccs2)cc1,-2,9,7,8.1*,0,-9
Cn1nc(C(=O)N2CCCCC2)c2c1-c1ccccc1S(=O)(=O)C2,-1,-6,48*,-3,0,-4
CCC(=O)N1CCCCN2[C@H](C1)[C@H](c1ccc(-c3cccnc3)cc1)[C@@H]2CO,51,.,-8,-2,0,38*
CN(C)C(=O)c1cccc(-c2ccc([C@@H]3[C@@H](CO)N4CCCCN(C(=O)C5CCCC5)C[C@H]34)cc2)c1,-2,.,2,-1,.,6
O=C(NCCO)c1ccc2c3n(nc2c1)-c1ccccc1CO3,0,4,6,0,0,69*
CN(C)CCCNC(=O)C[C@H]1CC[C@H]2[C@@H](COc3ccc(NC(=O)C4CCC4)cc3C(=O)N2C)O1,52,-1,-1,3,0,14
O=C(CCCN1C(=O)/C(=C\c2cccs2)SC1=S)Nc1cccnc1,2,16,-2,-1,0,30*
COc1ccc(S(=O)(=O)N(C)C[C@@H]2OCCCC[C@H](C)Oc3ccc(NC(=O)Cc4ccccc4)cc3C(=O)N([C@H](C)CO)C[C@H]2C)cc1,0,-20,-5,-3,0,13
Cc1ccc(S(=O)(=O)Nc2cccc3c2O[C@H](CN(C)S(=O)(=O)c2ccc(C)cc2)[C@H](C)CN([C@@H](C)CO)C3=O)cc1,.,-12,6,-2,0,4

# High-throughput results (PubChem BioAssay)
